According to ChEMBL document CHEMBL1156469 (2007):
Active and inactive are the calls of the source. The calls are words filed in the database; no cut-off is given here.

Columns and labels:
[1] = system: Osteoblast; experiment: Effect on bone morphogenetic protein receptor 1B gene expression in rat primary osteoblast cells assessed as expression ratio of treated to untreated control by microarray analysis; type: functional
[2] = system: Osteoblast; experiment: Effect on integrin alpha V gene expression in rat primary osteoblast cells assessed as expression ratio of treated to untreated control by microarray analysis; type: functional
Procedure, shortened: (§1)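 Resveratrol-treated and vehicle-treated primary osteoblasts were profiled on a mouse osteogenesis-focused cDNA array (GEArray Q series) built to track gene expression during osteogenic differentiation. Each gene's signal in treated cells was expressed as a ratio to untreated control.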

[3] = system: Osteoblast; experiment: Effect on ornithine decarboxylase gene expression in rat primary osteoblast cells assessed as expression ratio of treated to untreated control by microarray analysis; type: functional; procedure, shortened: as §1
[4] = system: Osteoblast; experiment: Effect on matrix metalloprotease 10 gene expression in rat primary osteoblast cells assessed as expression ratio of treated to untreated control by microarray analysis; type: functional; procedure, shortened: as §1
[5] = target: Forkhead box protein O3 (Homo sapiens) (UniProt O43524); experiment: Induction of FOXO3a activity in human MDA-MB-231 cells; type: cell-based
[6] = system: Osteoblast; experiment: Effect on bone morphogenetic protein 6 gene expression in rat primary osteoblast cells assessed as expression ratio of treated to untreated control by microarray analysis; type: functional
[7] = system: Osteoblast; experiment: Effect on bone morphogenetic protein 1 gene expression in rat primary osteoblast cells assessed as expression ratio of treated to untreated control by microarray analysis; type: functional
[8] = system: Osteoblast; experiment: Effect on procollagen 4 alpha 6 gene expression in rat primary osteoblast cells assessed as expression ratio of treated to untreated control by microarray analysis; type: functional; procedure, shortened: as §1
[9] = Effect on colony stimulating factor 2 gene expression in rat primary osteoblast cells assessed as expression ratio of treated to untreated control by microarray analysis; type: functional
[10] = target: T1, Estrogen receptor (Mus musculus) (UniProt P19785); experiment: Increase in DNA-binding activity of ERalpha in nuclear extracts of mouse MC3T3-E1 cells by electrophoretic mobility shift assays; type: cell-based
T1 sequence (whole entry): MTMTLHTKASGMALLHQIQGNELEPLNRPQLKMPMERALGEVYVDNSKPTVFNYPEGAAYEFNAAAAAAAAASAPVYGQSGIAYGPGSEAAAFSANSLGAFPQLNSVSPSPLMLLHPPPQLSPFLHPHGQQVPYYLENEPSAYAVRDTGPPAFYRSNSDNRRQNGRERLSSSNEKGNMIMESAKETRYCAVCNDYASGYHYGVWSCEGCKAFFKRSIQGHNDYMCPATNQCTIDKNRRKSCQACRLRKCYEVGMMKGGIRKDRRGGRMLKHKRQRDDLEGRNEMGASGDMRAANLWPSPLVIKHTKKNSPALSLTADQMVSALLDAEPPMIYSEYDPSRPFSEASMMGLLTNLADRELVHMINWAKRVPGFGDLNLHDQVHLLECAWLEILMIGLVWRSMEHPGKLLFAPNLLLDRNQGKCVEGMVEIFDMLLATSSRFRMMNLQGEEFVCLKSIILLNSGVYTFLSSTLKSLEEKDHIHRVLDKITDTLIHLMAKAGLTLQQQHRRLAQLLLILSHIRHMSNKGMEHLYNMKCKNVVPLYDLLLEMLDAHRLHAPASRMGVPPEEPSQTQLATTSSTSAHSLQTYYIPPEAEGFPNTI
Procedure, shortened: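 MC3T3-E1 nuclear extracts incubated with 32P end-labeled ERα probe for 20 min at room temperature in 20 μl; 5-fold unlabeled competitor for specificity; 5% nondenaturing PAGE in Tris-borate-EDTA pH 8.3, autoradiography at –70 °C.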

[11] = system: MC3T3-E1; experiment: Increase in osteopontin levels in mouse MC3T3-E1 cells at 1 uM after 72 hrs by ELISA; type: functional, cell-based
Procedure, shortened: (§2)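 Cells treated with 1 μm for 72 h; osteocalcin or osteopontin in culture medium by sandwich ELISA, HRP-streptavidin/TMB, 450 nm; percent change versus untreated control.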

[12] = system: Osteoblast; experiment: Effect on ubiquitin-conjugating enzyme E2D 3 gene expression in rat primary osteoblast cells assessed as expression ratio of treated to untreated control by microarray analysis; type: functional
Procedure, shortened: (§3)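 GEArray Q series Mouse Osteogenesis cDNA array profiling osteogenic-differentiation genes in treated versus vehicle-treated primary osteoblasts.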

[13] = Reversal of increase in pBMP2 expression in mouse MC3T3-E1 cells transfected with dominant-negative mutant Src expression vector at 1 uM by luciferase method; type: functional, cell-based
Procedure, shortened: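 BMP-2 promoter activity measured by dual-luciferase assay and expressed relative to the untreated vector control.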

[14] = system: Osteoblast; experiment: Effect on cathepsin K gene expression in rat primary osteoblast cells assessed as expression ratio of treated to untreated control by microarray analysis; type: functional
[15] = system: MG-63; experiment: Increase in osteopontin levels in human MG63 cells at 1 uM after 72 hrs by ELISA; type: functional, cell-based; procedure, shortened: as §2
[16] = system: MC3T3-E1; experiment: Induction of ER association with BMP2 promoter in mouse MC3T3-E1 cells at 1 uM by ChiP assay; type: functional, cell-based
Procedure, shortened: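 MC3T3-E1 cells ± 1 μm, formaldehyde-fixed; ChIP with transcription factor antibodies and protein G magnetic beads; BMP-2 promoter quantified by real-time PCR (45 cycles); ratio of IP to input Ct values.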

[17] = target: T2, Alkaline phosphatase (Mus musculus) (UniProt Q9EQ79); experiment: Inhibition of induction of ALP activity in mouse MC3T3-E1 cells at 1 uM after 48 hrs in presence of noggin; type: cell-based
T2 sequence (whole entry): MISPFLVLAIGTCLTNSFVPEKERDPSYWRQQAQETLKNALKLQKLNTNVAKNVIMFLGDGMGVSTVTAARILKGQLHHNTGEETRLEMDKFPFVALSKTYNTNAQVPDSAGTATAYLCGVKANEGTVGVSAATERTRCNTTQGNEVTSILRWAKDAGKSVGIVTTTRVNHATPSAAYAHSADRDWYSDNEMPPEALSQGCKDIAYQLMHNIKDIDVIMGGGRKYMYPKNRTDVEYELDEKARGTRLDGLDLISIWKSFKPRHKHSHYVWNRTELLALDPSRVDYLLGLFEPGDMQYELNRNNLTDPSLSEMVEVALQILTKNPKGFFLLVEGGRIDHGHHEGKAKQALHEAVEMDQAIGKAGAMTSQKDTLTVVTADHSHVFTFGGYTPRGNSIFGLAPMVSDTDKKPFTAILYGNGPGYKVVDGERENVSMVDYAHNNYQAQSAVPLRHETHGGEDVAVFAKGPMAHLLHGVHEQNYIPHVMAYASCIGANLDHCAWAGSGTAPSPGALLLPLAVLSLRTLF

[18] = system: MC3T3-E1; experiment: Inhibition of etoposide-induced apoptosis in mouse MC3T3-E1 cells after 24 hrs by flow cytometry; type: functional, cell-based
Procedure, shortened: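 Cells washed in PBS, held 30 min in 0.5% Triton X-100/PBS/0.05% RNase A, then propidium iodide (50 μg/ml) added and kept on ice 15–30 min. Apoptosis is the hypodiploid fraction below the G0/G1 peak, by flow cytometry. Run in triplicate and repeated on three occasions.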

[19] = target: Forkhead box protein O3 (Homo sapiens) (UniProt O43524); experiment: Enhancement of FOXO3a activity in human MDA-MB-231 cells transfected with dominant negative Akt mutant; type: cell-based
Procedure, shortened: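 MDA-MB-231 cells transfected with vector, constitutively active Akt or dominant negative Akt, treated ± compound; analyzed by Western blotting and BMP-2 promoter luciferase activity.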

[20] = system: Osteoblast; experiment: Effect on twist gene homolog 1 gene expression in rat primary osteoblast cells assessed as expression ratio of treated to untreated control by microarray analysis; type: functional; procedure, shortened: as §3
[21] = system: Osteoblast; experiment: Effect on procollagen 9 alpha 3 gene expression in rat primary osteoblast cells assessed as expression ratio of treated to untreated control by microarray analysis; type: functional; procedure, shortened: as §1

Forkhead box protein O3 (Homo sapiens), sequence (O43524 whole entry): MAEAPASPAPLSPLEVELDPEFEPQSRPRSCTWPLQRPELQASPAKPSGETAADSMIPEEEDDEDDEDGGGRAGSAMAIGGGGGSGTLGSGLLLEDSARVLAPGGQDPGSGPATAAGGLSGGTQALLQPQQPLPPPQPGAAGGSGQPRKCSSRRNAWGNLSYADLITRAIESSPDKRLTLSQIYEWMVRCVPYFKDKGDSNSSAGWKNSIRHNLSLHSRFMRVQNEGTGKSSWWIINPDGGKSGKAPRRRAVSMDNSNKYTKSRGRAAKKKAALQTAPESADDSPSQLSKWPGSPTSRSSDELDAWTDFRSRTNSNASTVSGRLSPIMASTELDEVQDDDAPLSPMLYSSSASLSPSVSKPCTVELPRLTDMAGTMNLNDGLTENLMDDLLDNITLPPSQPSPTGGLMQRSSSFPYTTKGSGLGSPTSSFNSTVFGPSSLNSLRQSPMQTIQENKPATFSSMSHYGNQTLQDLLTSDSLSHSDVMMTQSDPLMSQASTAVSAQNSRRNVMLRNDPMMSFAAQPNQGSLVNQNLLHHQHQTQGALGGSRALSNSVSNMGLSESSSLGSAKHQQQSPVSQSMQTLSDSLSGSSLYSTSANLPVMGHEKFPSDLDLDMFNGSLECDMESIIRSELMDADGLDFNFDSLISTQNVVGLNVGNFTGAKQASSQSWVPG

Oc1ccc(/C=C/c2cc(O)cc(O)c2)cc1 [RESVERATROL]
Ratio [1]: 2.63 | Ratio [2]: 4.64 | Ratio [3]: 2.79 | Ratio [4]: 1 | Activity [5]: Active | Ratio [6]: 3.38 | Ratio [7]: 1.5 | Ratio [8]: 3.689 | Ratio [9]: 0.35 | Activity [10]: Active | Activity [11]: Active | Ratio [12]: 3.73 | Activity [13]: Active | Ratio [14]: 5.6 | Activity [15]: Active | Activity [16]: Active | Activity [17]: Active | Activity [18]: Active | Activity [19]: Active | Ratio [20]: 3.77 | Ratio [21]: 6.67
